This is an account of results in PMC11974842 (bioRxiv, 2025).

B1: ScCia1, strep-tagged bait (natural protein)
chain: MASINLIKSLKLYKEKIWSFDFSQGILATGSTDRKIKLVSVKYDDFTLIDVLDETAHKKAIRSVAWRPHTSLLAAGSFDSTVSIWAKEESADRTFEMDLLAIIEGHENEVKGVAWSNDGYYLATCSRDKSVWIWETDESGEEYECISVLQEHSQDVKHVIWHPSEALLASSSYDDTVRIWKDYDDDWECVAVLNGHEGTVWSSDFDKTEGVFRLCSGSDDSTVRVWKYMGDDEDDQQEWVCEAILPDVHKRQVYNVAWGFNGLIASVGADGVLAVYEEVDGEWKVFAKRALCHGVYEINVVKWLELNGKTILATGGDDGIVNFWSLEKAA
B2: R127ACia1: ScCia1 variant (protein)
chain: B1 chain with R127A
modifications: left off: His6, N-terminal, state not stated
B3: R127E (protein, UniProt Q05583 1-330, looked up, variant R127E)
Cytosolic iron-sulfur protein …: B1 chain with R127E
B4: Nar1: full-length S. cerevisiae Nar1 with N-terminal His6-SUMO tag (protein)
chain: MSALLSESDLNDFISPALACVKPTQVSGGKKDNVNMNGEYEVSTEPDQLEKVSITLSDCLACSGCITSSEEILLSSQSHSVFLKNWGKLSQQQDKFLVVSVSPQCRLSLAQYYGLTLEAADLCLMNFFQKHFQCKYMVGTEMGRIISISKTVEKIIAHKKQKENTGADRKPLLSAVCPGFLIYTEKTKPQLVPMLLNVKSPQQITGSLIRATFESLAIARESFYHLSLMPCFDKKLEASRPESLDDGIDCVITPREIVTMLQELNLDFKSFLTEDTSLYGRLSPPGWDPRVHWASNLGGTCGGYAYQYVTAVQRLHPGSQMIVLEGRNSDIVEYRLLHDDRIIAAASELSGFRNIQNLVRKLTSGSGSERKRNITALRKRRTGPKANSREMAAATAATADPYHSDYIEVNACPGACMNGGGLLNGEQNSLKRKQLVQTLNKRHGEELAMVDPLTLGPKLEEAAARPLSLEYVFAPVKQAVEKDLVSVGSTW
B5: Nar1 TCR-peptide variant: ScNar1 with C-terminal Trp substituted with Ala (protein)
chain: B4 chain with W491A
B6: Leu1: S. cerevisiae Leu1 with N-terminal His6-TEV tag (protein)
chain: MVYTPSKGPRTLYDKVFDAHVVHQDENGSFLLYIDRHLVHEVTSPQAFEGLENAGRKVRRVDCTLATVDHNIPTESRKNFKSLDTFIKQTDSRLQVKTLENNVKQFGVPYFGMSDARQGIVHTIGPEEGFTLPGTTVVCGDSHTSTHGAFGSLAFGIGTSEVEHVLATQTIIQAKSKNMRITVNGKLSPGITSKDLILYIIGLIGTAGGTGCVIEFAGEAIEALSMEARMSMCNMAIEAGARAGMIKPDETTFQYTKGRPLAPKGAEWEKAVAYWKTLKTDEGAKFDHEINIEAVDVIPTITWGTSPQDALPITGSVPDPKNVTDPIKKSGMERALAYMGLEPNTPLKSIKVDKVFIGSCTNGRIEDLRSAAAVVRGQKLASNIKLAMVVPGSGLVKKQAEAEGLDKIFQEAGFEWREAGCSICLGMNPDILDAYERCASTSNRNFEGRQGALSRTHLMSPAMAAAAGIAGHFVDIREFEYKDQDQSSPKVEVTSEDEKELESAAYDHAEPVQPEDAPQDIANDELKDIPVKSDDTPAKPSSSGMKPFLTLEGISAPLDKANVDTDAIIPKQFLKTIKRTGLKKGLFYEWRFRKDDQGKDQETDFVLNVEPWREAEILVVTGDNFGCGSSREHAPWALKDFGIKSIIAPSYGDIFYNNSFKNGLLPIRLDQQIIIDKLIPIANKGGKLCVDLPNQKILDSDGNVLVDHFEIEPFRKHCLVNGLDDIGITLQKEEYISRYEALRREKYSFLEGGSKLLKFDNVPKRKAVTTTFDKVHQDW

In experiment [1] the target is FITC-4mer probe (last 4 residues of ScLeu1) (Saccharomyces cerevisiae) (UniProt P07264). The experiment is described as follows: fluorescence polarisation. (In general: Fluorescence polarisation rises when a labelled molecule tumbles more slowly, as on binding a larger partner.)
The target of experiment [2] is ScCia2 (Saccharomyces cerevisiae). The experiment is described as follows: MST.
The target in experiment [3] is T1, ScNar1 (Saccharomyces cerevisiae, UniProt P23503 1-491).
T1 sequence: B4 chain
Briefly: pull-down.

Experiment [4] relates to SPCNar1. The experiment is described as follows: Affinity copurification of ScCia1 variants with SPCNar1. To be noted: ScCia1 variants with Met18 and strep-tagged Cia2 bait, western blot. The experiment is classed as binding, Saccharomyces cerevisiae.
Experiment [5] has as its system full-length Nar1. Briefly: Affinity copurification of CTC with ScCia1 variants and full-length Nar1. To be noted: ScCia1 variants incorporated into the CTC. Type of experiment: binding, Saccharomyces cerevisiae.
For experiment [6], the system named is ScCia1-Cia2. Briefly: Affinity copurification with ScCia1-Cia2. Type of experiment: binding, Saccharomyces cerevisiae. The note with it: streptactin eluate, SDS-PAGE / western blot. In short, it runs like this:
(§1)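 Nar1 is the prey. Strep-tagged bait is either single CTC subunits (Cia1 alone) or combinations (Cia1-Cia2, or full Cia1-Cia2-Met18 complex). Eluates are analysed by SDS-PAGE and western blot for copurifying Nar1. Uncropped gels, including input samples and controls, accompany the analysis.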
(In general: A western blot detects proteins with antibodies after separation by electrophoresis.)

For experiment [7], the system named is ScCTC (Cia1, Cia2, Met18). The experiment is described as follows: Affinity copurification with ScCTC. Type of experiment: binding, Saccharomyces cerevisiae. The note with it: streptactin eluate, strep-tagged Cia2 bait, SDS-PAGE / western blot. In short, it runs like this:
as §1

The test system of experiment [8] is ScCTC-Leu1 complex. Briefly: Competition of Nar1 with Leu1 for the CTC. Type of experiment: binding, Saccharomyces cerevisiae. To be noted: Nar1 0.25-1.0 molar equivalents relative to Leu1; streptactin eluate, SDS-PAGE.
The test system of experiment [9] is ScCia1. Briefly: Affinity copurification with ScCia1. Type of experiment: binding, Saccharomyces cerevisiae. To be noted: streptactin eluate, SDS-PAGE / western blot. In short, it runs like this:
as §1

In experiment [10] the target is B1. The experiment is described as follows: pull-down.

Positions count from the first letter of the chain named. Numbers in names are those of the source.

By Kd is commonly meant the constant that tells how readily two partners part at equilibrium. In experiment [1], “HsCia1-Cia2a complex (from UniProt O76071 1-339; Q9H5X1 1-160)” gave a Kd of 48 µM. The molecule “ScCia1 Y254A (from UniProt Q05583 1-330) (natural protein)” returned a fold increase in KD against wild-type Cia1 in [2] of over 10 fold. “ScCia1-Cia2 complex (from UniProt Q05583 1-330)” gave a Kd in experiment [1] of 86 µM.

The molecule CtCia1-Cia2 complex yielded a Kd in experiment [1] of 25 µM.

Consider B1, for which the binding result in experiment [3] is “binds”.

Take B2: the “interaction with SPCNar1” value in [4] is given as “diminished the amount”. Consider B3, for which, in [5], the “interaction with full-length Nar1” value was “none of the Cia1 variants tested, including the charge swapped R127E variant, completely blocked interaction”. For B4, in [6], the “copurification with Cia1-Cia2” value is “Nar1 eluting with Cia1, Cia1-Cia2, and the full CTC”. Further, the “copurification with the CTC” value in experiment [7] is “Nar1 eluting with Cia1, Cia1-Cia2, and the full CTC”. Moreover, in experiment [8], the “competition with Leu1 for binding to the CTC” value is “the interaction of Nar1 and Leu1 with the CTC is mutually exclusive”. Moreover, the “copurification with Cia1” value in [9] was “Nar1 eluting with Cia1, Cia1-Cia2, and the full CTC”.

Consider B5, for which the “copurification with the CTC” value in experiment [7] is “less Nar1 TCR-peptide variant was found in the eluate”. Same read-out and setting: the value for B6 was “requires its C-terminal Trp to interact with the CTC in vitro”. With KDLVSVGSTW (domain or fragment) [SPCNar1 (SUMO peptide carrier with Nar1 residues 482-491)], in experiment [10], the binding result is reported as “binds”.
